Assay results pooled from the literature.
Each line is one published result; the experiments were not run side by side.
Cell line: BT-549
Read-out: cell growth or viability

Cl.Oc1cccc2c1[nH]c1c(C3=CC4(O)CC/C=C\CCCCN5CCC3C3(CC6/C=C\CCCCN6C43)C5)nccc12 (single isomer, unassigned; (+))  IC50 (neutral red; 48 h): 1.05 µg/mL
CC(=O)O[C@@]12CO[C@@H]1C[C@H](O)[C@@]1(C)C(=O)[C@H](O)C3=C(C)[C@@H](OC(=O)[C@H](O)[C@@H](NC(=O)OC(C)(C)C)c4ccccc4)C[C@@](O)([C@@H](OC(=O)c4ccccc4)[C@H]21)C3(C)C  IC50 (ATP luminescence; 72 h): 0.001 µM
COc1ccc(C(=O)/C=C/c2cccc(Cl)c2Cl)cc1S(N)(=O)=O  GI50 (SRB; 48 h): 4.7 µM
CC(=O)O[C@H]1C(=O)[C@@]2(C)[C@H]([C@H](OC(=O)c3ccccc3)[C@]3(O)C[C@H](OC(=O)[C@H](O)[C@@H](NC(=O)c4ccccc4)c4ccccc4)C(C)=C1C3(C)C)[C@]1(OC(C)=O)CO[C@@H]1C[C@@H]2O  IC50 (ATP luminescence; 72 h): 0.0031 µM
COc1cccc(Oc2ccccc2NC(=O)CNC(=O)c2cccc3ccccc23)c1  GI50 (SRB; 48 h): 0.295 µM
C#C[C@@]1(O)[C@@H](CO)O[C@@H](n2cc(Br)c3c(N)ncnc32)[C@@H]1O  GI50 (SRB): 0.147 µM
COc1cccc2c1C(=O)c1c(O)c3c(c(O)c1C2=O)C[C@@](O)(C(=O)CO)C[C@@H]3O[C@H]1C[C@H](N)[C@H](O)[C@H](C)O1  IC50 (neutral red; 48 h): 1.05 µg/mL
COc1ccc(-c2ccc(-c3ccc(C(=N)N)nc3)s2)cc1  GI50 (SRB): 1.7 µM
COc1ccc(C(=O)/C=C/c2cccc3ccccc23)cc1S(N)(=O)=O  GI50 (SRB; 48 h): 1.8 µM
COc1cc(-c2ccc(-c3ccc(C(=N)N)nc3)s2)cc(OC)c1OC  GI50 (SRB): 1.67 µM
O=C1Nc2ccccc2C1=NNc1nnc2n1N=C(c1ccccc1)CS2  inhibition (SRB; 10 µM): 28%
